# Results pooled from the literature.
# Protocols differ between the studies behind these lines.
# Cell line: HepG2
# Effect on: cell growth or viability
SMILES,method,tested at,time,endpoint,value
COc1ccc(NCC(=O)Nc2c(C#N)sc(Nc3ccccc3)c2C(=O)Nc2ccc(OC)cc2)cc1,SRB,0.1 µM,48 h,viability,84.4%
CC(=O)Nc1cccc(-n2c(=O)n(C3CC3)c(=O)c3c(Nc4ccc(I)cc4F)n(C)c(=O)c(C)c32)c1,resazurin,0.1 µM,72 h,viability,40.7%
CCOC(=O)c1ccc(-n2c(C)cc(/C=C/c3ccc(OC)cc3)c(C#N)c2=O)cc1,MTT,50 µM,24 h,viability,58.1%
C=CCn1c(-c2ccc([N+](=O)[O-])cc2)nc2ccccc21,MTT,,,IC50,36.8 µM
CCOC(=O)c1ccc(-n2c(N)c(C#N)c(CC#N)c(C#N)c2=O)cc1,MTT,3.125 µM,24 h,viability,90.2%
COc1ccc(NC(=O)c2c(Nc3ccccc3)sc(C(=O)NN=Cc3ccc(Cl)cc3)c2NC(C)=O)cc1,SRB,10 µM,48 h,viability,71.2%
Clc1ccc(-c2nc3ccccc3[nH]2)cc1,MTT,,48 h,IC50,51.5 µM
COc1ccc(NC(=O)c2c(Nc3ccccc3)sc(C#N)c2NC(=O)CNc2ccc(Br)cc2)cc1,SRB,10 µM,48 h,viability,46.2%
c1ccc2c(-c3nc4ccccc4[nH]3)c3ccccc3cc2c1,MTT,,48 h,IC50,9.79 µM
